These results are taken from ChEMBL document CHEMBL1145571, “Carboxylic acid isosteres improve the activity of ring-fused 2-pyridones that inhibit pilus biogenesis in E. coli” (Bioorg Med Chem Lett, 2008).

In assay [1] the test system is Escherichia coli. The assay can be described thus: Inhibition of P pilus biogenesis in Escherichia coli HB101/pPAP5 assessed as agglutination of erythrocytes at 1.8 mM. The format is functional. In outline:
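E. coli HB101/pPAP5 grown 24 h at 37 °C on TSA containing 1.8 mM compound, 2.5% DMSO and 100 μg/ml ampicillin. Cells scraped off, suspended in PBS pH 7.4 to OD600 = 1.0. 1 ml pelleted at 2000g for 5 min, resuspended in 80 μl PBS, then serially diluted in PBS for hemagglutination read-out.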

The target in assay [2] is Chaperone protein PapD (Escherichia coli) (UniProt P15319). The assay can be described thus: Binding affinity to Escherichia coli PapD relative to control. Also noted: concentration or dose not given beside the values.
Sequence of Chaperone protein PapD (Escherichia coli) (P15319 whole entry, looked up): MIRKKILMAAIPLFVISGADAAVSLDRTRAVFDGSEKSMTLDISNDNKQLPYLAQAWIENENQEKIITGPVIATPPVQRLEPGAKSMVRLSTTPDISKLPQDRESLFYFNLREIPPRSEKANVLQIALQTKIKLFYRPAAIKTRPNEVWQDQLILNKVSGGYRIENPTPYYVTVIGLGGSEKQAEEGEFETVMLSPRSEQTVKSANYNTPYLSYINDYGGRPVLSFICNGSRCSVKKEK
In assay [3] the test system is Escherichia coli. As to the kind of experiment: Inhibition of pili-dependent biofilm formation of Escherichia coli HB101/pPAP5. The format is functional, organism-based.
Assay [4] concerns Escherichia coli. As to the kind of experiment: Inhibition of pili-dependent biofilm formation of Escherichia coli HB101/pPAP5 at 400 uM. The format is functional. Also on record: scale not given: the % may be the effect or the level left.

Molecules are shown by their SMILES.

For the compound `O=c1cc(Cc2cccc3ccccc23)c(C2CC2)c2n1[C@H](c1nnn[nH]1)CS2`, the Activity with Escherichia coli [1] amounted to 4; in assay [2], 67%. In the assay with Escherichia coli [3], the IC50 worked out at 65 µM. For the compound `O=C(NS(=O)(=O)c1ccccc1)[C@@H]1CSc2c(-c3ccccc3)c(Cc3cccc4ccccc34)cc(=O)n21`, in the assay with Escherichia coli [1], the Activity was 4. Regarding `O=c1cc(Cc2cccc3ccccc23)c(-c2ccccc2)c2n1[C@H](c1nnn[nH]1)CS2`, the Activity with Escherichia coli [1] came to 2. With `NC(=O)[C@@H]1CSc2c(-c3ccccc3)c(Cc3cccc4ccccc34)cc(=O)n21`, the Activity in the assay on Escherichia coli [1] amounted to 64. Regarding `CS(=O)(=O)NC(=O)[C@@H]1CSc2c(-c3ccccc3)c(Cc3cccc4ccccc34)cc(=O)n21`, the Activity in the assay on Escherichia coli [1] came out at 4. On to `C[C@@H](C(=O)O)n1cc(-c2ccccc2)c(Cc2cccc3ccccc23)cc1=O`, for which the Activity in the assay on Escherichia coli [1] is 32. Consider `NC(=O)[C@@H]1CSc2c(C3CC3)c(Cc3cccc4ccccc34)cc(=O)n21`, for which the Activity in the assay on Escherichia coli [1] was 64; in assay [2], 40%. With `O=C(NO)[C@@H]1CSc2c(-c3ccccc3)c(Cc3cccc4ccccc34)cc(=O)n21`, the Activity with Escherichia coli [1] amounted to 128. As for `O=C(NS(=O)(=O)c1ccccc1)[C@@H]1CSc2c(C3CC3)c(Cc3cccc4ccccc34)cc(=O)n21`, the results for the Activity (in the assay on Escherichia coli [1]; in assay [2]) were 4 and 100%, respectively. Take `CS(=O)(=O)NC(=O)[C@@H]1CSc2c(C3CC3)c(Cc3cccc4ccccc34)cc(=O)n21`: the figures for the Activity (with Escherichia coli [1]; in assay [2]) were 2 and 62%, respectively. Besides, the IC50 in the assay with Escherichia coli [3] was 30 µM.

On to `O=C([O-])[C@@H]1CSc2c(C3CC3)c(Cc3cccc4ccccc34)cc(=O)n21.[Li+]`, for which the results for the Activity (in the assay on Escherichia coli [1]; in assay [2]; in the assay with Escherichia coli [4]) were 8, 71% and 45%, respectively. As for `C[C@@H](C(=O)[O-])n1cc(C2CC2)c(Cc2cccc3ccccc23)cc1=O.[Li+]`, the Activity with Escherichia coli [1] was 32; in assay [2], 33%. Turning to `O=C(NO)[C@@H]1CSc2c(C3CC3)c(Cc3cccc4ccccc34)cc(=O)n21`, the Activity with Escherichia coli [1] is 64; in assay [2], 52%.
